Results taken from ChEMBL document CHEMBL1938319, “Design, synthesis, and in vitro antiproliferative activity of novel Dasatinib derivatives” (Bioorg Med Chem Lett, 2012).

Experiments:
K562 [1] = assay: Growth inhibition of human K562 cells at 10 uM after 72 hrs by WST-8 reagent based MTT assay; assay type: functional; conditions: K562, 72 h, read-out: GI
How it was run: (§1)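 Single-concentration screen at 10 μM on K562 or U937 cells in RPMI1640 with 10% FBS, 5.0 × 10³ cells/well, settled 4 h, then 72 h exposure at 37 °C, 5% CO₂. WST-8/1-methoxyphenazinium reagent added for 1.5 h. A450 read with 650 nm correction. Growth given as % absorbance relative to vehicle control, averaged over three independent experiments.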

U-937 [2] = assay: Cytotoxicity against human U937 cells after 72 hrs by WST-8 reagent based MTT assay; assay type: functional, cell-based; conditions: U-937, 72 h
How it was run: (§2)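 K562 or U937 cells in RPMI1640 with 10% FBS, 5.0 × 10³ cells/well, settled 4 h at 37 °C, 5% CO₂. Exposed to compound for 72 h. Medium removed, then WST-8 reagent (5 mM WST-8, 0.2 mM 1-methoxyphenazinium salt, 150 mM NaCl) added for 1.5 h at 37 °C. Absorbance read at 450 nm, corrected at 650 nm, as % of vehicle control. IC50 from concentration–response curve fitting. Three independent experiments averaged.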

K562 [3] = assay: Cytotoxicity against human K562 cells after 72 hrs by WST-8 reagent based MTT assay; assay type: functional, cell-based; conditions: K562, 72 h; how it was run: as §2
U-937 [4] = assay: Growth inhibition of human U937 cells at 10 uM after 72 hrs by WST-8 reagent based MTT assay; assay type: functional; conditions: U-937, 72 h, read-out: GI; how it was run: as §1

| Compound | inhibition of growth at 10 µM (K562 [1]) [%] | IC50 (U-937 [2]) [µM] | IC50 (K562 [3]) [µM] | inhibition of growth at 10 µM (U-937 [4]) [%] |
| --- | --- | --- | --- | --- |
| COc1cc2c(Nc3ccc4sc(C(=O)Nc5c(C)cccc5Cl)cc4c3)ncnc2cc1OCCCN1CCCCC1C (stereo not drawn) | 84.2 | 3.45 | 2.15 | 80.2 |
| CCN(CCO)CCCOc1cc2ncnc(Nc3ccc4sc(C(=O)Nc5c(C)cccc5Cl)cc4c3)c2cc1OC | 59.8 | 4.25 | 8.97 | 76.9 |
| COc1cc2c(Nc3ccc4sc(C(=O)Nc5c(C)cccc5Cl)cc4c3)ncnc2cc1OCCCN1CCCCC1 | 71.8 | 4.34 | 4.01 | 75.7 |
| COc1cc2c(Nc3ccc4sc(C(=O)Nc5c(C)cccc5Cl)cc4c3)ncnc2cc1OCCCN1CCOCC1 | 9.99 | 9.09 |  | 56.2 |
| Cc1nc(Nc2ccc3sc(C(=O)Nc4c(C)cccc4Cl)cc3c2)cc(N2CCN(C)CC2)n1 | 32.4 | 15 | 17 | 40.6 |
| Cc1nc(Nc2ccc3sc(C(=O)Nc4c(C)cccc4Cl)cc3c2)cc(N2CCC(C)CC2)n1 | 20.5 | 20.6 | 22.2 | 24.6 |
| Cc1nc(Nc2ccc3sc(C(=O)Nc4c(C)cccc4Cl)cc3c2)cc(N2CCOCC2)n1 | 13.9 |  |  | 8.37 |
| Cc1nc(Nc2ccc3sc(C(=O)Nc4c(C)cccc4Cl)cc3c2)cc(N2CCCCC2)n1 | 8.78 | 20 |  | 20.6 |
| CCN(CC)CCCOc1cc2ncnc(Nc3ccc4sc(C(=O)Nc5c(C)cccc5Cl)cc4c3)c2cc1OC | 72.5 | 4.01 | 3.55 | 78 |
| CCN1CCN(c2cc(Nc3ccc4sc(C(=O)Nc5c(C)cccc5Cl)cc4c3)nc(C)n2)CC1 | 33.9 | 13.1 | 16.9 | 46.5 |
| Cc1nc(Nc2ncc(C(=O)Nc3c(C)cccc3Cl)s2)cc(N2CCN(CCO)CC2)n1 [DASATINIB] | 37.4 | 13.6 | 12.8 | 37.2 |
| COc1cc2c(Nc3ccc4sc(C(=O)Nc5c(C)cccc5Cl)cc4c3)ncnc2cc1OCCCN1CCN(C)CC1 | 51.2 | 3.48 | 9.88 | 76 |
| Cc1nc(Nc2ccc3sc(C(=O)Nc4c(C)cccc4Cl)cc3c2)cc(N2CCN(CCO)CC2)n1 | 27.8 | 13.7 | 21.9 | 37.1 |
